Assay results as given in ChEMBL document CHEMBL5154784, “Design, Synthesis, Biological Evaluation, and Computational Studies of Novel Ureidopropanamides as Formyl Peptide Receptor 2 (FPR2) Agonists to Target the Resolution of Inflammation in Central Nervous System Disorders” (J Med Chem, 2022).

How the values were obtained:
[1] = target: T1, N-formyl peptide receptor 2 (Homo sapiens, UniProt P25090); assay: Agonist activity at human FPR2 transfected in human HL-60 cells assessed as increase in calcium mobilization measured every 5 seconds for 240 secs by Fluo-4-AM dye based fluorescence assay; type: functional, cell-based
T1 sequence (P25090 whole entry): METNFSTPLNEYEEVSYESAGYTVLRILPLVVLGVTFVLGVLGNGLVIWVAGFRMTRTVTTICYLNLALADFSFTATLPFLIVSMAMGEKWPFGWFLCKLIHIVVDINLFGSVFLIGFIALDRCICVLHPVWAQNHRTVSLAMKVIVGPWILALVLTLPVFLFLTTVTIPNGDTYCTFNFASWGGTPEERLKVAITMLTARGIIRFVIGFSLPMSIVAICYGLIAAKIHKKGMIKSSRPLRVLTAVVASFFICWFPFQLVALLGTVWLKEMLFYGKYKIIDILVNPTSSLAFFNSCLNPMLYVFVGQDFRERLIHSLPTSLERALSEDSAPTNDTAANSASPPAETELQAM

[2] = Metabolic stability in rat liver microsomes assessed as compound remaining at 10 uM preincubated for 10 mins followed by NADPH addition and measured after 30 mins by HPLC analysis; type: ADME, Microsome; conditions: time 40 min, read-out: Stability
In short: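 Rat liver microsomes (1.0 mg/mL protein), compound 10 μM final in 100 mM potassium phosphate pH 7.4, pre-incubated 10 min at 37 °C, then NADPH regenerating system added. After 30 min, % parent remaining by HPLC-DAD (C18, MeOH/H2O 80:20) versus incubation without NADPH system.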

[3] = target: T1, N-formyl peptide receptor 2; assay: Antagonist activity at human FPR2 transfected in human HL-60 cells assessed as inhibition of WKYMVM-induced intracellular calcium mobilization preincubated for 10 mins followed by WKYMVM addition measured every 5 seconds for 240 secs by Fluo-4-AM dye based fluorescence assay; type: functional, cell-based
In short: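 Fluo-4-loaded FPR2-HL60 cells pre-incubated 10 min with compound (1% DMSO final), then challenged with 5 nM WKYMVM. Maximum change over baseline taken as response. IC50 by four-parameter logistic regression of at least 5–6 point curves.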

[4] = Cytotoxicity against mouse N9 cells assessed as reduction in cell viability incubated for 48 hrs by MTT assay; type: toxicity, cell-based
In short: (§1)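 MTT 0.5 mg/mL added for 3–4 h at 37 °C, formazan dissolved in DMSO/EtOH 1:1, absorbance read at 570 and 630 nm. Mean ± SD from at least two to three experiments in triplicate.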

fMet-Leu-Phe receptor [5] = target: T2, fMet-Leu-Phe receptor (Homo sapiens, UniProt P21462); assay: Agonist activity at human FPR1 transfected in human HL-60 cells assessed as increase in calcium mobilization measured every 5 seconds for 240 secs by Fluo-4-AM dye based fluorescence assay; type: functional, cell-based
T2 sequence (P21462 whole entry): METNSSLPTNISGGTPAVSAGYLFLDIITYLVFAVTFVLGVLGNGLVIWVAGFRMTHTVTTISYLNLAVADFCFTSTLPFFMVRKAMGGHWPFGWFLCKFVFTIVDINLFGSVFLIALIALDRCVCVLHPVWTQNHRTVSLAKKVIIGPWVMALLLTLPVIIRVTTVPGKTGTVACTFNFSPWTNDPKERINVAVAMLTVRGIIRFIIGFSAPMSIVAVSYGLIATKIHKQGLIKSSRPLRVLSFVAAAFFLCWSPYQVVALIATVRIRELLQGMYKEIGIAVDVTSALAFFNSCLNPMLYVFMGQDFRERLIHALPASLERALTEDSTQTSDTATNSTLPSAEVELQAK

[6] = target: T3, N-formyl peptide receptor 2 (Homo sapiens) (UniProt P25090); assay: Agonist activity at human FPR2 transfected in HL-60 cells assessed as induction of intracellular calcium ions mobilization using WKYMVM as substrate preincubated for 10 mins followed by substrate addition and measured every 5 seconds for 240 secs by Fluo-4-AM dye based fluorescent assay relative to control; type: functional, cell-based; conditions: filed as agonist
T3 sequence (whole entry): T1 sequence (P25090 whole entry)

[7] = Cytotoxicity against mouse N9 cells assessed as reduction in cell viability by measuring LDH release at 0.5 to 5 uM incubated for 24 hrs by LDH assay; type: toxicity, cell-based; conditions: n9, 24 h, dose 0.5-5 µM
In short: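 N9 cells (2 × 10^4/well) given compound at 0.5 or 5 μM, alone or with LPS (E. coli O111:B4, 100 ng/mL) added 30 min later, for 24 h at 37 °C. Released LDH measured in supernatant (30 min, room temperature, 490/630 nm). Expressed as % of untreated cells, mean ± SEM, at least three experiments in triplicate.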

fMet-Leu-Phe receptor [8] = target: T2, fMet-Leu-Phe receptor; assay: Antagonist activity at human FPR1 transfected in human HL-60 cells assessed as inhibition of fMLF-induced intracellular calcium mobilization preincubated for 10 mins followed by fMLF addition and measured every 5 seconds for 240 secs by Fluo-4-AM dye based fluorescence assay; type: functional, cell-based
[9] = Cytotoxicity against mouse N9 cells assessed as reduction in cell viability at 1 to 100 uM incubated for 48 hrs by MTT assay relative to control; type: toxicity, cell-based; conditions: n9, 48 h, dose 1-100 µM; in short: as §1

| Structure (SMILES) | EC50 [1] | remaining at 0.5 h, 10 µM [2] | IC50 [3] | EC50 at 48 h [4] | EC50 (fMet-Leu-Phe receptor [5]) | Efficacy [6] | Activity [7] | IC50 (fMet-Leu-Phe receptor [8]) | Activity [9] |
| --- | --- | --- | --- | --- | --- | --- | --- | --- | --- |
| N#Cc1ccc(C[C@@H](NC(=O)Nc2ccc(F)cc2)C(=O)N2CCc3cccnc32)cc1 | 1.1 µM | 10% | 1.2 µM | – | – | – | – | – | – |
| N#Cc1ccc(C[C@@H](NC(=O)Nc2ccc(F)cc2)C(=O)N2CCc3cc(F)ccc32)cc1 | 0.41 µM | – | 3.4 µM | 23.8 µM | 1.8 µM | 90% | – | – | – |
| N#Cc1ccc(C[C@H](NC(=O)Nc2ccc(F)cc2)C(=O)N2CCc3cccnc32)cc1 | 0.16 µM | 14% | 0.14 µM | – | – | – | – | – | – |
| N#Cc1ccc(C[C@H](NC(=O)Nc2ccc(F)cc2)C(=O)N2Cc3ccccc3C2)cc1 | 0.34 µM | 31% | 4.4 µM | – | – | – | Non-Toxic | – | – |
| N#Cc1ccc(C[C@@H](NC(=O)Nc2ccc(F)cc2)C(=O)N2CCc3ccccc32)cc1 | 5.6 µM | 14% | 3.9 µM | – | – | – | – | – | – |
| N#Cc1ccc(C[C@@H](NC(=O)Nc2ccc(F)cc2)C(=O)NC2CCCCNC2=O)cc1 (some centres undefined) | 1 µM | 78% | 3.8 µM | > 100 µM | 4.2 µM | 140% | – | 40.4 µM | 36% |
| N#Cc1ccc(C[C@@H](NC(=O)Nc2ccc(F)cc2)C(=O)N2CCCc3ccccc32)cc1 | 0.25 µM | 7% | 0.012 µM | 13.7 µM | 0.44 µM | 175% | – | 17.4 µM | – |
| N#Cc1ccc(C[C@@H](NC(=O)Nc2ccc(F)cc2)C(=O)N2CCc3ccccc3C2)cc1 | 1.3 µM | 4% | 3.5 µM | – | – | – | – | – | – |
| N#Cc1ccc(C[C@@H](NC(=O)Nc2ccc(F)cc2)C(=O)N2Cc3ccccc3C2)cc1 | 19.3 µM | 15% | – | – | – | – | – | – | – |
| N#Cc1ccc(C[C@@H](NC(=O)Nc2ccc(F)cc2)C(=O)N2CCc3ccc(F)cc3C2)cc1 | 0.62 µM | 14% | 0.24 µM | – | – | – | – | – | – |
| N#Cc1ccc(C[C@H](NC(=O)Nc2ccc(F)cc2)C(=O)N2CCc3cc(F)ccc32)cc1 | 0.16 µM | 19% | 0.21 µM | 29.4 µM | 4.8 µM | 110% | Non-Toxic | – | – |
| CC1(C)CN(C(=O)[C@@H](Cc2ccc(C#N)cc2)NC(=O)Nc2ccc(F)cc2)c2ccccc21 | 6.9 µM | 65% | 16.4 µM | – | – | – | – | – | – |
| CC1(C)CN(C(=O)[C@H](Cc2ccc(C#N)cc2)NC(=O)Nc2ccc(F)cc2)c2ccccc21 | 2.3 µM | – | 2.7 µM | – | – | – | – | – | – |
| N#Cc1ccc(C[C@@H](NC(=O)Nc2ccc(F)cc2)C(=O)N2CCc3ccc(F)cc32)cc1 | – | 28% | – | – | – | – | Toxic | – | – |
| N#Cc1ccc(C[C@H](NC(=O)Nc2ccc(F)cc2)C(=O)N2CCc3ccc(F)cc3C2)cc1 | 0.45 µM | 8% | 0.26 µM | – | – | – | – | – | – |
| N#Cc1ccc(C[C@@H](NC(=O)Nc2ccc(F)cc2)C(=O)N2CCCCC2)cc1 | 13.4 µM | 25% | 49.3 µM | – | – | – | – | – | – |
| N#Cc1ccc(C[C@H](NC(=O)Nc2ccc(F)cc2)C(=O)N2CCc3ccccc3C2)cc1 | 0.24 µM | 6% | 0.03 µM | – | – | – | Non-Toxic | – | – |
| CC1(C)CN(C(=O)[C@H](Cc2ccc(C#N)cc2)NC(=O)Nc2ccc(F)cc2)Cc2cc(F)ccc21 | 1.6 µM | 34% | 0.6 µM | – | – | – | – | – | – |
| N#Cc1ccc(C[C@H](NC(=O)Nc2ccc(F)cc2)C(=O)N2CCC(F)(F)CC2)cc1 | 19.5 µM | 67% | 30.1 µM | > 100 µM | – | 80% | – | – | 9% |
| N#Cc1ccc(C[C@H](NC(=O)Nc2ccc(F)cc2)C(=O)N2CCCC2)cc1 | 3.1 µM | – | 6.4 µM | > 100 µM | 15.3 µM | 100% | – | 33.8 µM | 55% |
| N#Cc1ccc(C[C@H](NC(=O)Nc2ccc(F)cc2)C(=O)N2CCCc3ccccc32)cc1 | 0.27 µM | 10% | 0.013 µM | 14.7 µM | 1.2 µM | 120% | Toxic | 24.2 µM | – |
| N#Cc1ccc(C[C@H](NC(=O)Nc2ccc(F)cc2)C(=O)NCC2(c3ccc(F)c(Cl)c3)CC2)cc1 | – | – | – | 3.26 µM | – | – | Non-Toxic | – | – |
| N#Cc1ccc(C[C@H](NC(=O)Nc2ccc(F)cc2)C(=O)N2CCCCC2)cc1 | 0.98 µM | – | 12 µM | – | – | – | – | – | – |
| N#Cc1ccc(C[C@@H](NC(=O)Nc2ccc(F)cc2)C(=O)N2Cc3ccc(F)cc3C2)cc1 | 7.2 µM | 72% | – | 9.44 µM | 5.6 µM | 45% | – | – | – |
| N#Cc1ccc(C[C@@H](NC(=O)Nc2ccc(F)cc2)C(=O)N2CCC(F)(F)CC2)cc1 | – | 62% | – | > 100 µM | – | – | – | – | 40% |
| N#Cc1ccc(C[C@@H](NC(=O)Nc2ccc(F)cc2)C(=O)N2CCCC2)cc1 | 5.2 µM | 61% | 16.5 µM | > 100 µM | 26.4 µM | 105% | – | 43.9 µM | 59% |
| N#Cc1ccc(C[C@H](NC(=O)Nc2ccc(F)cc2)C(=O)N2Cc3ccc(F)cc3C2)cc1 | 1.7 µM | – | 4.4 µM | 18.2 µM | 3.3 µM | 70% | – | – | – |
